The values that follow come from ChEMBL document CHEMBL1131325, “Synthesis and antiviral evaluation of certain novel pyrazinoic acid C-nucleosides” (J Med Chem, 1998).

One assay has as its system KB. Nature of the assay: Cytotoxicity for the compound was determined by the inhibition of the growing KB cells. It is filed as functional, cell-based. Particulars: Homo sapiens. In outline:
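KB cell growth was measured over two population doublings. Cells were plated at 3000–5000/well, cultured overnight, then compound was added in quadruplicate at 6–8 concentrations for 48 h at 37 °C in CO₂. Cells were fixed in 95% ethanol, stained with 0.1% crystal violet, eluted with 0.1 N HCl/ethanol and read at 570 nm. IC50 came from regression vs. log concentration. The positive control was 2-acetylpyridine thiosemicarbazone.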

For a further assay, the system named is Human betaherpesvirus 5. Nature of the assay: Compound was evaluated for antiviral activity by their capacity to inhibit replication of HCMV virus. It is filed as functional, organism-based. Summed up: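 Towne strain HCMV (plaque-purified isolate P₀) plaque reduction in HFF cells in 24-well dishes, ~100 pfu/cm² cell sheet. After adsorption, compound in growth medium was added at 4–8 concentrations in duplicate wells. Incubation was 10–12 days at 37 °C, then crystal violet fixation/staining and microscopic plaque counts. IC50 came from linear regression of % plaque reduction vs. log concentration. Ganciclovir served as positive control.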

For a further assay, the system named is Human alphaherpesvirus 1. As to the kind of experiment: Compound was evaluated for the antiviral activity by their capacity to inhibit the replication of HSV-1 virus. The format is functional, organism-based. Summed up: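 HSV-1 (KOS strain) ELISA in BSC-1 cells, 10 000 cells/well in MEM(E) + 10% calf serum, after overnight culture at 37 °C. Drug was added in quadruplicate with 100 pfu/well virus and incubated 3 days at 37 °C. Detection used HRP-conjugated rabbit anti-HSV-1 with TMB substrate, read at 450/570 nm. IC50 came from regression of % absorbance reduction vs. log concentration. Acyclovir was the positive control.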

The next assay has as its system HFF. As to the kind of experiment: Cytotoxicity for the compound was determined in uninfected stationary human foreskin fibroblasts (HFF) cells. The format is functional, cell-based. Summed up:
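Stationary HFF monolayers not affected by virus in the HCMV plaque assay were examined microscopically for cytotoxicity. Visual scoring was done at the time of plaque enumeration, after 10–12 days at 37 °C. IC50 came from regression against log concentration.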

With `CCOC(=O)c1nc([C@@H]2O[C@H](CO)[C@@H](O)[C@H]2O)c(NC)nc1Cl`, the IC50 in the assay on KB, in the assay on Human betaherpesvirus 5, in the assay with Human alphaherpesvirus 1 and in the assay on HFF was over 100 µM each time.

On to `COc1nc(Cl)c(C(N)=O)nc1[C@@H]1O[C@H](CO)[C@@H](O)[C@H]1O`, for which the IC50 with KB, with Human betaherpesvirus 5, in the assay with Human alphaherpesvirus 1 and in the assay with HFF was over 100 µM in each case.

For the molecule `NC(=O)c1nc([C@@H]2O[C@H](CO)[C@@H](O)[C@H]2O)c(N)nc1Cl`, the IC50 with KB, in the assay on Human betaherpesvirus 5, in the assay on Human alphaherpesvirus 1 and in the assay with HFF was over 100 µM throughout.

In the case of `Nc1nc2c(ncn2COC(CO)CO)c(=O)[nH]1` [GANCICLOVIR], the values for the 50% inhibitory concentration (IC50) in the assay on KB, in the assay on Human alphaherpesvirus 1 and in the assay on HFF were over 100 µM, 1.8 µM and over 100 µM, respectively.

Regarding `CCOc1nc(Cl)c(C(N)=O)nc1[C@@H]1O[C@H](CO)[C@@H](O)[C@H]1O`, the half-maximal inhibitory concentration (IC50) in the assay on KB, with Human betaherpesvirus 5, with Human alphaherpesvirus 1 and in the assay on HFF was over 100 µM throughout.

In the case of `OC[C@H]1O[C@@H](c2ncc(Cl)nc2Cl)[C@H](O)[C@@H]1O`, the IC50 is 70 µM in the assay with Human betaherpesvirus 5 and over 100 µM with HFF.

`CCOC(=O)c1nc([C@@H]2O[C@H](CO)[C@@H](O)[C@H]2O)c(Cl)nc1Cl`: the concentration for half-maximal inhibition (IC50) with KB came out at 20 µM; with Human betaherpesvirus 5 it was 3.2 µM; in the assay on Human alphaherpesvirus 1, 20 µM; with HFF, 3.2 µM.

For the molecule `CCOC(=O)c1nc([C@@H]2O[C@H](CO)[C@@H](O)[C@H]2O)c(N)nc1Cl`, the IC50 in the assay with KB, in the assay with Human betaherpesvirus 5, in the assay on Human alphaherpesvirus 1 and with HFF was over 100 µM throughout.
